This note sets out measurements from ChEMBL document CHEMBL1130063, “Design and synthesis of potent antitumor 5,4'-diaminoflavone derivatives based on metabolic considerations” (J Med Chem, 1997).

SMILES strings stand for the structures.

The subject of assay [1] is MCF7. In words: Growth-Inhibitory activity against MCF-7 Cells in the absence of S-9 Mix. The assay is classed as functional, cell-based, Homo sapiens. The essentials:
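MCF-7 cells were exposed to compound for 6 days in medium without S-9 mix, and cells were counted with a microcell counter.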

Assay [2] deals with MCF7. In words: Growth-Inhibitory activity against MCF-7 Cells in the presence of S-9 Mix. The assay is classed as functional, cell-based. The note with it: Homo sapiens. In outline:
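MCF-7 cells were exposed to compound for 6 days and counted with a microcell counter. S-9 mix was in the medium at 0.125% of a 30% S-9 mix solution. That solution was made from rat liver S-9, glucose 6-phosphate, β-NADPH, 20 mM HEPES, 50 mM MgCl2, 330 mM KCl and water.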

The test system of assay [3] is WiDr. Nature of the assay: In vitro Growth Inhibitory activity against WiDr Human colon cancer cell line. The assay is classed as functional, cell-based. In outline:
(§1)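 Cells were grown with 10% FBS. Seeding per well was 3 × 10^3 for Ishikawa, 5 × 10^3 for Hep-G2, 2.5 × 10^3 for WiDr and 1.5 × 10^3 for ACHN. Exposure lasted 6 days, followed by microcell-counter cell counts.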

Assay [4] relates to HepG2. Nature of the assay: In vitro Growth Inhibitory activity against HepG2 Human liver cancer cell line. The assay is classed as functional, cell-based. The essentials:
as §1

Assay [5] has as its system MCF7. Nature of the assay: In vitro Growth Inhibitory activity against MCF-7 Human breast cancer cell line. The assay is classed as functional, cell-based. The essentials: (§2)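 Each cell line was treated for 6 days, and growth was read by counting cells with a microcell counter.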
Assay [6] deals with A2780. Nature of the assay: In vitro Growth Inhibitory activity against A2780 Human ovarian cancer cell line. The assay is classed as functional, cell-based. In outline: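 A2780 was seeded at 1 × 10^3 cells/well in RPMI 1640 with 5% FBS, exposed to compound for 6 days, and counted with a microcell counter.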
The subject of assay [7] is A-431. Nature of the assay: In vitro Growth Inhibitory activity against A431 Human vulva cancer cell line. The assay is classed as functional, cell-based. The essentials:
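A431 was seeded at 1.5 × 10^3 cells/well in Dulbecco's modified Eagle's medium with FBS, treated for 6 days, and counted with a microcell counter.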

Assay [8] concerns T47D. Nature of the assay: In vitro Growth Inhibitory activity against T-47D Human breast cancer cell line. The assay is classed as functional, cell-based. The essentials:
(§3)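 Cells were grown in RPMI 1640 with 10% FBS. Seeding per well was 3 × 10^3 for T-47D and OVCAR-3, and 1.5 × 10^3 for MKN-28 and PSN-1. Compound exposure lasted 6 days, and cells were counted with a microcell counter.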

In assay [9] the test system is ACHN. In words: In vitro Growth Inhibitory activity against ACHN Human kidney cancer cell line. The assay is classed as functional, cell-based. In outline:
as §1

In assay [10] the test system is Ishikawa. Nature of the assay: In vitro Growth Inhibitory activity against Ishikawa Human endometrial cancer cell line. The assay is classed as functional, cell-based. The essentials: as §1
In assay [11] the test system is OVCAR-3. In words: In vitro Growth Inhibitory activity against OVCAR-3 Human ovarian cancer cell line. The assay is classed as functional, cell-based. In outline:
as §3

Assay [12] deals with SK-BR-3. Nature of the assay: In vitro Growth Inhibitory activity against SK-BR-3 Human breast cancer cell line. The assay is classed as functional, cell-based. The essentials: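 SK-BR-3 was seeded at 1 × 10^4 cells/well in McCoy's 5a with 10% FBS, treated for 6 days, and counted with a microcell counter.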
The subject of assay [13] is PSN1. Nature of the assay: In vitro Growth Inhibitory activity against PSN-1 Human pancreas cancer cell line. The assay is classed as functional, cell-based. The essentials: as §3
The test system of assay [14] is MDA-MB-453. In words: In vitro Growth Inhibitory activity against MD-453 Human breast cancer cell line. The assay is classed as functional, cell-based. In outline: as §2
In assay [15] the test system is MKN-28. In words: In vitro Growth Inhibitory activity against MKN Human stomach cancer cell line. The assay is classed as functional, cell-based. The essentials: as §3

One may read the IC50 as the concentration that inhibits the measured activity by half. For the compound `Nc1ccc(-c2cc(=O)c3c(N)ccc(Cl)c3o2)cc1`, the IC50 in assay [1] (Homo sapiens, MCF7) was 9.8 nM; in [2], 250 nM.

Regarding `Nc1ccc(-c2cc(=O)c3c(N)ccc(O)c3o2)cc1`, the IC50 in assay [1] (Homo sapiens, MCF7) is 5300 nM; in [2] it was 16000 nM.

As for `Nc1ccc(-c2cc(=O)c3c(N)c(Br)cc(Br)c3o2)cc1`, inhibition in assay [1] (Homo sapiens, MCF7) was half-maximal at 6300 nM (IC50).

With `Nc1ccc(-c2cc(=O)c3c(N)ccc(F)c3o2)cc1`, the half-inhibitory concentration (IC50) in assay [1] (Homo sapiens, MCF7) came to 6.9 nM; in assay [2], 170 nM.

On to `COc1ccc(N)c2c(=O)cc(-c3ccc(N)cc3)oc12`, for which the IC50 in assay [1] (Homo sapiens, MCF7) amounted to 21000 nM; in assay [1] (mcf7) it was 19000 nM.

As for `Nc1ccc(-c2cc(=O)c3c(N)c(F)cc(F)c3o2)cc1F`, the IC50 in assay [1] (Homo sapiens, MCF7) is 1.2 nM; in assay [3], over 1000 nM; in assay [4], 2.8 nM; in assay [5] it was 1.2 nM; in assay [6], 1.3 nM; in assay [7], over 1000 nM. The IC50 was 31 nM in assay [8]; over 1000 nM in assay [9]; 13 nM in [10]; 25 nM in [2]; 14 nM in [11]; 2.5 nM in assay [12]. For the same compound, the IC50 in assay [13], in assay [14] and in assay [15] was over 1000 nM in each case.

As for `Cc1ccc(N)c2c(=O)cc(-c3ccc(N)c(F)c3)oc12`, the IC50 worked out at 15 nM in assay [1] (Homo sapiens, MCF7) and 180 nM in [2].

In the case of `Nc1ccc(-c2cc(=O)c3c(N)c(Cl)ccc3o2)cc1`, the IC50 in assay [1] (Homo sapiens, MCF7) is 3.9 nM; in [2] it was over 10000 nM.

For `Nc1ccc(-c2cc(=O)c3c(N)c(F)ccc3o2)cc1`, the IC50 in [1] (Homo sapiens, MCF7) came to 4.4 nM; in [2] it was 130 nM.

`Nc1ccc(-c2cc(=O)c3c(N)cccc3o2)cc1`: the IC50 was found to be 7.3 nM in assay [1] (Homo sapiens, MCF7) and 210 nM in assay [2].

For `Nc1ccc(-c2cc(=O)c3c(N)c(Cl)cc(Cl)c3o2)cc1`, the IC50 in assay [1] (Homo sapiens, MCF7) is 53 nM; in assay [2], 610 nM.

With `Nc1c(F)cc(-c2cc(=O)c3c(N)c(F)cc(F)c3o2)cc1F`, the IC50 in assay [1] (Homo sapiens, MCF7) was found to be 4 nM; in assay [2], 89 nM.

For the compound `Cc1cc(C)c2oc(-c3ccc(N)c(F)c3)cc(=O)c2c1N`, the IC50 in assay [1] (Homo sapiens, MCF7) came to 36 nM; in assay [2] it was 110 nM.

On to `Nc1ccc(-c2cc(=O)c3c(N)c(F)cc(F)c3o2)cc1`, for which the IC50 was found to be 6 nM in [1] (Homo sapiens, MCF7) and 46 nM in assay [2].
